Calls of active or inactive are those of the source.
How the values were obtained:
[1] = test system: T47D; experiment: Growth inhibition of tamoxifen-sensitive human T47D cells measured after 5 days by Hoechst 33342 dye based imaging analysis; assay type: functional, cell-based
Procedure, shortened: (§1)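 Cells seeded at 2000/well in their maintenance medium, treated once the next day with compound (0.1 nM–10 μM; 0.1% DMSO final). Day 5 Hoechst 33342 staining with imaging count. Survival normalized to DMSO (100%) and JQ1 3 μM (0%). IC50 given as mean ± SEM from at least two passages, each in triplicate.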

[2] = test system: MCF7:CFR; experiment: Down regulation of ZMYND8 gene expression in fulvestrant-resistant human MCF7:CFR cells at 100 nM measured after 24 hrs; assay type: functional, cell-based
Procedure, shortened: (§2)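 MCF-7:CFR cells were treated with compound at 100 nM or DMSO (0.01%) for 24 h. RNA extracted and RNA-seq performed. Output given as log2 fold change versus vehicle.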

[3] = test system: MCF7:CFR; experiment: Down regulation of PARP10 gene expression in fulvestrant-resistant human MCF7:CFR cells at 100 nM measured after 24 hrs; assay type: functional, cell-based; procedure, shortened: as §2
[4] = test system: MCF7:CFR; experiment: Down regulation of ESR1 gene expression in fulvestrant-resistant human MCF7:CFR cells at 100 nM measured after 24 hrs; assay type: functional, cell-based; procedure, shortened: as §2
[5] = test system: MCF7:CFR; experiment: Down regulation of NUPR1 gene expression in fulvestrant-resistant human MCF7:CFR cells at 100 nM measured after 24 hrs; assay type: functional, cell-based; procedure, shortened: as §2
[6] = test system: MCF7:CFR; experiment: Down regulation of IGFBP5 gene expression in fulvestrant-resistant human MCF7:CFR cells at 100 nM measured after 24 hrs; assay type: functional, cell-based; procedure, shortened: as §2
[7] = test system: MCF7:CFR; experiment: Down regulation of IFI44L gene expression in fulvestrant-resistant human MCF7:CFR cells at 100 nM measured after 24 hrs; assay type: functional, cell-based; procedure, shortened: as §2
[8] = test system: MCF7:CFR; experiment: Up regulation of APAF1 gene expression in fulvestrant-resistant human MCF7:CFR cells at 100 nM measured after 24 hrs; assay type: functional, cell-based
Procedure, shortened: (§3)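 MCF-7:CFR cells (fulvestrant-resistant, kept in 200 nM fulvestrant in phenol red-free stripped RPMI-1640) treated with 100 nM compound or DMSO (0.01%) for 24 h. RNA extracted and RNA-seq performed, expression reported as log2 fold change versus vehicle.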

[9] = test system: MCF7:CFR; experiment: Down regulation of BCL2 gene expression in fulvestrant-resistant human MCF7:CFR cells at 100 nM measured after 24 hrs; assay type: functional, cell-based; procedure, shortened: as §2
[10] = test system: MCF7:CFR; experiment: Down regulation of CLEC3A gene expression in fulvestrant-resistant human MCF7:CFR cells at 100 nM measured after 24 hrs; assay type: functional, cell-based; procedure, shortened: as §2
[11] = test system: MCF7:CFR; experiment: Up regulation of CASP3 gene expression in fulvestrant-resistant human MCF7:CFR cells at 100 nM measured after 24 hrs; assay type: functional, cell-based; procedure, shortened: as §3
[12] = test system: MCF7:CFR; experiment: Down regulation of NRAS gene expression in fulvestrant-resistant human MCF7:CFR cells at 100 nM measured after 24 hrs; assay type: functional, cell-based; procedure, shortened: as §2
[13] = test system: MCF7:CFR; experiment: Up regulation of CASP6 gene expression in fulvestrant-resistant human MCF7:CFR cells at 100 nM measured after 24 hrs; assay type: functional, cell-based; procedure, shortened: as §3
[14] = test system: MCF7:CFR; experiment: Growth inhibition of fulvestrant-resistant human MCF7:CFR cells at 1 to 30 nM treated for 3 hrs followed by compound washout and measured after 5 days by Hoechst 33342 dye based imaging analysis; assay type: functional, cell-based
Procedure, shortened: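 MCF-7:CFR cells grown 2 days in phenol red-free RPMI/10% charcoal-dextran FBS, then seeded at 2000 cells/well. Treated next day; medium replaced with normal growth medium after 3 h. On day 5, cells stained with Hoechst 33342 and counted by imaging. Survival normalized to DMSO (100%) and JQ1 3 μM (0%).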

[15] = organism: Homo sapiens; experiment: Growth inhibition of human T47D:TDG cells harboring ESR1 D538G mutant measured after 5 days by Hoechst 33342 dye based imaging analysis; assay type: functional; procedure, shortened: as §1
[16] = test system: MCF7:CFR; experiment: Down regulation of BCL2L1 gene expression in fulvestrant-resistant human MCF7:CFR cells at 100 nM measured after 24 hrs; assay type: functional, cell-based; procedure, shortened: as §2
[17] = test system: MCF7:CFR; experiment: Down regulation of cyclin-D gene expression in fulvestrant-resistant human MCF7:CFR cells at 100 nM measured after 24 hrs; assay type: functional, cell-based
Procedure, shortened: (§4)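 MCF-7:CFR cells exposed to compound at 100 nM, with DMSO (0.01%) as control, for 24 h. RNA extracted and analysed by RNA-seq. Values are log2-fold changes in gene expression against the vehicle control.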

[18] = organism: Homo sapiens; experiment: Growth inhibition of tamoxifen-resistant human MCF7:5C cells measured after 5 days by Hoechst 33342 dye based imaging analysis; assay type: functional; procedure, shortened: as §1
[19] = test system: MCF7:CFR; experiment: Down regulation of BCAS1 gene expression in fulvestrant-resistant human MCF7:CFR cells at 100 nM measured after 24 hrs; assay type: functional, cell-based; procedure, shortened: as §2
[20] = test system: MCF7:TAM1; experiment: Antitumor activity against human MCF7:TAM1 cells xenografted in ovariectomized athymic Nude-Foxn1 mouse assessed as tumor growth inhibition at 30 mg/kg/day, po administered via gavage for 4 weeks in presence of fulvestrant; assay type: functional, organism-based
Procedure, shortened: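 MCF-7:Tam1 tumours established in 4–6 week old female ovariectomized athymic nude mice given daily tamoxifen 1.5 mg/mouse. […] Fulvestrant 1 (mg/mouse)/week sc. Tumour volume measured weekly by calipers as length × width² × π/6.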

[21] = test system: MCF7:CFR; experiment: Down regulation of ERBB3 gene expression in fulvestrant-resistant human MCF7:CFR cells at 100 nM measured after 24 hrs; assay type: functional, cell-based; procedure, shortened: as §2
[22] = test system: MCF7:CFR; experiment: Down regulation of c-MET gene expression in fulvestrant-resistant human MCF7:CFR cells at 100 nM measured after 24 hrs; assay type: functional, cell-based; procedure, shortened: as §2
[23] = organism: Homo sapiens; experiment: Growth inhibition of tamoxifen and palbociclib-resistant human MCF7:CPR cells measured after 5 days by Hoechst 33342 dye based imaging analysis; assay type: functional; procedure, shortened: as §1
[24] = test system: MCF7:CFR; experiment: Up regulation of CASP9 gene expression in fulvestrant-resistant human MCF7:CFR cells at 100 nM measured after 24 hrs; assay type: functional, cell-based; procedure, shortened: as §3
[25] = test system: MCF7:CFR; experiment: Up regulation of CDKN1B gene expression in fulvestrant-resistant human MCF7:CFR cells at 100 nM measured after 24 hrs; assay type: functional, cell-based; procedure, shortened: as §4
[26] = test system: MCF7:CFR; experiment: Down regulation of KRT83 gene expression in fulvestrant-resistant human MCF7:CFR cells at 100 nM measured after 24 hrs; assay type: functional, cell-based; procedure, shortened: as §2
[27] = test system: MCF7:TAM1; experiment: Growth inhibition of tamoxifen-resistant human MCF7:TAM1 cells measured after 5 days by Hoechst 33342 dye based imaging analysis; assay type: functional, cell-based; procedure, shortened: as §1
[28] = test system: MCF7:CFR; experiment: Down regulation of n-MYC gene expression in fulvestrant-resistant human MCF7:CFR cells at 100 nM measured after 24 hrs; assay type: functional, cell-based; procedure, shortened: as §4
[29] = test system: MCF7:CFR; experiment: Down regulation of HIST1H3B gene expression in fulvestrant-resistant human MCF7:CFR cells at 100 nM measured after 24 hrs; assay type: functional, cell-based; procedure, shortened: as §2
[30] = test system: MCF7:CFR; experiment: Down regulation of CCDC170 gene expression in fulvestrant-resistant human MCF7:CFR cells at 100 nM measured after 24 hrs; assay type: functional, cell-based; procedure, shortened: as §2
[31] = test system: MCF7:CFR; experiment: Up regulation of RIPK1 gene expression in fulvestrant-resistant human MCF7:CFR cells at 100 nM measured after 24 hrs; assay type: functional, cell-based; procedure, shortened: as §3
[32] = organism: Homo sapiens; experiment: Growth inhibition of tamoxifen-sensitive human MCF7:WS8 cells measured after 5 days by Hoechst 33342 dye based imaging analysis; assay type: functional; procedure, shortened: as §1
[33] = test system: MCF7:CFR; experiment: Down regulation of c-MYC gene expression in fulvestrant-resistant human MCF7:CFR cells at 100 nM measured after 24 hrs; assay type: functional, cell-based; procedure, shortened: as §4

CCS(=O)(=O)Nc1cc(-c2cn(C)c3c(=O)[nH]ccc23)cc2c1ccn2C(C)(c1ccccn1)c1ccccn1
active: growth inhibition (GI) [1] Dose-dependent effect | Activity [2] | Activity [3] | Activity [4] | Activity [5] | Activity [6] | Activity [7] | Activity [8] | Activity [9] | Activity [10] | Activity [11] | Activity [12] | Activity [13] | growth inhibition (GI) [14] | growth inhibition (GI) [15] Dose-dependent effect | Activity [16] | Activity [17] | growth inhibition (GI) [18] Dose-dependent effect | Activity [19] | TGI [20] | Activity [21] | Activity [22] | growth inhibition (GI) [23] Dose-dependent effect | Activity [24] | Activity [25] | Activity [26] | growth inhibition (GI) [27] Dose-dependent effect | Activity [28] | Activity [29] | Activity [30] | Activity [31] | growth inhibition (GI) [32] Dose-dependent effect | Activity [33]

Reference: ChEMBL document CHEMBL4610112, “Novel Pyrrolopyridone Bromodomain and Extra-Terminal Motif (BET) Inhibitors Effective in Endocrine-Resistant ER+ Breast Cancer with Acquired Resistance to Fulvestrant and Palbociclib” (J Med Chem, 2020)
